Assay results from different studies.
Compare with care: the assays were run in different laboratories.
TYK2: Non-receptor tyrosine-protein kinase TYK2 (TYK2, Homo sapiens, UniProt P29597)
TYK2 JH2: Non-receptor tyrosine-protein kinase TYK2, JH2 (TYK2, Homo sapiens, UniProt P29597)

| Compound | target | read-out | mode | method | concentration | measurement | value |
| --- | --- | --- | --- | --- | --- | --- | --- |
| CC(C)(C)c1cc(C=C(C#N)C#N)cc(Br)c1O | TYK2 | enzyme activity | inhibitor |  | 0.5 µM | remaining activity | 61.3% |
| Cn1cc(-c2cccc(N3CCc4c(sc5c4CC(C)(C)C5)C3=O)c2CO)cc(Nc2ccncn2)c1=O | TYK2 | enzyme activity | inhibitor |  | 1 µM | inhibition | 3% |
| Cn1cncc1[C@@](O)(COc1ccc(C#N)cc1-c1ccc(OC(F)(F)F)cc1)c1ccc(C#N)cc1 | TYK2 JH2 | cell-free assay |  | competition with immobilised ligand | 1 µM | remaining binding | 100% |
| COc1ncccc1-c1cnn2ccc(N3CCN(C(=O)OC(C)C)CC3)nc12 | TYK2 | binding |  | competition with immobilised ligand | 1 µM | remaining binding | 76% |
| O=c1[nH]c2ccccc2n1C1CCN(Cc2ccc(-c3[nH]c4cc5ncnc5cc4nc3-c3ccccc3)cc2)CC1 | TYK2 | cell-free assay |  |  | 0.5 µM | remaining signal | 101% |
| Cc1nn(C)cc1-c1nc2c(N3CCN(Cc4ccc(Cl)cc4)CC3)c(Cl)cnc2[nH]1 | TYK2 JH2 | binding |  | competition with immobilised ligand | 1 µM | remaining binding | 100% |
| Nc1ncc(-c2nc(N3CCOCC3)nc(N3CCOCC3)n2)c(C(F)F)n1 | TYK2 JH2 | binding |  | competition with immobilised ligand | 10 µM | remaining binding | 15% |
| Cn1cc(-c2cc(F)cc(N3CCn4c(cc5c4CCCC5)C3=O)c2CO)cc(Nc2ccc(N3CCN(C4COC4)CC3)cn2)c1=O | TYK2 | enzyme activity | inhibitor |  | 0.1 µM | inhibition | 1% |
| N#CC1(c2ccccn2)CCN(Cc2cc(C(=O)O)c(=O)n3ccccc23)CC1 | TYK2 JH2 | cell-free assay |  | competition with immobilised ligand | 1 µM | remaining binding | 93% |
